Rows were chosen to be rich in hits. Some 1.7% of all compounds tested hit in one or more screens of this group.
Hck Nef HTS: inhibitors of Nef-activated human Hck kinase, primary screen, biochemical, Z-Lyte FRET, 384-well, Hck-YEEI; Tyrosine-protein kinase HCK (Homo sapiens), P08631; 0.68% of 220,000 active; AID 463187, 2010; inhibition, % at 20 µM; Recombinant Hck-YEEI plus Nef, Z-Lyte FRET kinase assay;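 active means Hck-Nef kinase inhibition above about 50%, limit read from the data; inactive means inhibition below that limit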;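 further: 0% = DMSO with Hck plus Nef and 100% = Hck alone without Nef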
Target sequence (P08631 whole entry, looked up): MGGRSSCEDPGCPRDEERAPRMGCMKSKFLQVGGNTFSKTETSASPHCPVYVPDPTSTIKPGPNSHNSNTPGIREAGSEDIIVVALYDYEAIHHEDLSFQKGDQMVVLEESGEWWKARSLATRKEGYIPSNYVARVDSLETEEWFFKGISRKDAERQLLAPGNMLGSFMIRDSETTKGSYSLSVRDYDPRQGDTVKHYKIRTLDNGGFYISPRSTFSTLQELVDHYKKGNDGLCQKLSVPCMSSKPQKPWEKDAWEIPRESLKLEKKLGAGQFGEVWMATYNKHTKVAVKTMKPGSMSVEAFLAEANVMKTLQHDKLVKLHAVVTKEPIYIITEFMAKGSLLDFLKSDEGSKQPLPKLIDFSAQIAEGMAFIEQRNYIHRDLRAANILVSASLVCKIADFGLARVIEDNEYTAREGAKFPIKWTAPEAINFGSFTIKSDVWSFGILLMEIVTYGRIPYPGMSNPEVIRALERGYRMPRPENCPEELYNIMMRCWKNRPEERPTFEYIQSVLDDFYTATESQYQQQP
Runt-CBFb FRET: inhibitors of RUNX1 Runt–CBFb binding, primary screen, biochemical, FRET, Cerulean-Runt, Venus-CBFb, uHTS; Cerulean-Runt/Venus-CBFb FRET ratio 530/480, 1 h; inhibition, % at 20 µM; 0.46% of 220,000 active; AID 1496, 2009;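 active means inhibition over about 50% at 20 µM in the single-dose screen, limit read from the data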;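 further: 0% = DMSO wells and 100% = excess unlabeled CBFb competitor control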
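Assay system: Cerulean-Runt domain fusion protein, energy donor; Signal: fluorescence energy transfer, 422 nm excitation, 530/480 nm emission; Timing: 1 h compound exposure, room temperature; Control set: unlabeled CBFb; Medium: Tris buffer pH 7.5 with salts and BSA; Compound: single test concentration of 20 µM, 1% DMSO final; Probe or stimulus: Venus-CBFb 100 nM.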
Runt-SMMHC FRET: inhibitors of RUNX1 Runt–CBFb-SMMHC binding, primary screen, biochemical, FRET, Cerulean-Runt, Venus-CBFb-SMMHC, uHTS; Runt-related transcription factor 1 (Homo sapiens) + Core-binding factor subunit beta …; Cerulean-Runt/Venus-CBFb-SMMHC FRET ratio 530/480, 1 h; inhibition, % at 20 µM; 0.74% of 220,000 active; AID 1434, 2008;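 active means mean inhibition across duplicate retests at 20 µM reaching about 50%, limit read from the data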;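 further: 0% = DMSO wells and 100% = wells with excess untagged CBFb-SMMHC; inhibitors lower the FRET ratio by blocking Runt binding to CBFb-SMMHC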
RanGTP-Impb inh: inhibitors of RanGTP-importin-beta interaction, primary screen, biochemical, FRET, CFP-Ran, YFP-importin-beta, homogeneous; inhibition, % (no concentration beside the values); 1.1% of 300,000 active; Ran GTPase (GTP-bound) - importin-beta complex; cell-free CFP-Ran/YFP-importin-beta FRET ratio; AID 2216, 2009;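 active means more than half of the replicate wells show a fall in the fluorescence ratio signal beyond about 16%, limit read from the data, passing the limit was not always enough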;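 further: 0% = DMSO wells and 100% = Ran loaded with GDP instead of GTP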
* marks the source's active call; other numbers are inactive results.

What do the screens show for `O=C(Nc1cccc(-n2cnnn2)c1)c1ccoc1COc1ccc(Cl)cc1`?
RanGTP-Impb inh: 0

How did CN(C)CCCn1c(N)c(C#N)c2nc3ccccc3nc21 do in these assays?
Hck Nef HTS: 29; Runt-CBFb FRET: 9; Runt-SMMHC FRET: 80*; RanGTP-Impb inh: 61*

What do the screens show for `Cn1c(=O)nc2n(Cc3ccccc3)c3cccc(Cl)c3cc-2c1=O`?
Hck Nef HTS: 3; Runt-CBFb FRET: 95*; Runt-SMMHC FRET: 60*; RanGTP-Impb inh: 64*

Results for COc1ccccc1NC(=S)NNC(=O)c1ccccc1Br ?
Hck Nef HTS: 2; Runt-CBFb FRET: 3; Runt-SMMHC FRET: -1; RanGTP-Impb inh: 1

How did CC(C)c1cc(=O)oc2c3c4c(cc12)CCCN4CCC3 do in these assays?
Hck Nef HTS: 52*; Runt-CBFb FRET: 14; Runt-SMMHC FRET: -3; RanGTP-Impb inh: 29*

Results for COc1ccc2c(c1OC)C(=O)N(c1ccc(C)c(C)c1)C2=O ?
Hck Nef HTS: -11; Runt-CBFb FRET: -1; Runt-SMMHC FRET: -10; RanGTP-Impb inh: 75*

How did CCCCc1c(C)c(C#N)c2nc3ccccc3n2c1Cl do in these assays?
Hck Nef HTS: 2; Runt-CBFb FRET: -18; Runt-SMMHC FRET: -38; RanGTP-Impb inh: 6

How did Cc1cc(C)n(-c2nc3ccccc3nc2Nc2ccc3[nH]c(=O)[nH]c3c2)n1 do in these assays?
Hck Nef HTS: -1; Runt-CBFb FRET: -3; Runt-SMMHC FRET: -8; RanGTP-Impb inh: 32*

Results for COc1ccccc1[C@@H]1C(c2cccc(Cl)c2)=NN(c2ccccc2)[C@H]1C(=O)N1CCOC1=O ?
Hck Nef HTS: 8; Runt-CBFb FRET: 32; Runt-SMMHC FRET: 73*; RanGTP-Impb inh: 27*

What do the screens show for `CCOc1cc(/C=C\c2nc(O)c([N+](=O)[O-])c(=O)[nH]2)ccc1OC(C)C`?
RanGTP-Impb inh: 7

Results for O=C(O)c1ccc(NC(=O)c2cccc(S(=O)(=O)Nc3ccc(C(=O)O)cc3)c2)cc1 ?
RanGTP-Impb inh: 3

Results for O=C(NNC(=O)c1cc(-c2cccc(Br)c2)nc2ccccc12)c1csc(N2CCOCC2)n1 ?
RanGTP-Impb inh: 1

What do the screens show for `Cc1cc2[nH]ncc2cc1NC(N)=S`?
Hck Nef HTS: -5; Runt-CBFb FRET: 1; Runt-SMMHC FRET: -5; RanGTP-Impb inh: 1

How did CCOC(=O)c1cc2c(=O)n3ccccc3nc2n(Cc2ccco2)c1=NC(=O)c1ccc(OC)cc1 do in these assays?
Hck Nef HTS: 25; Runt-CBFb FRET: 89*; Runt-SMMHC FRET: 86*; RanGTP-Impb inh: -1

What do the screens show for `Oc1oc(-c2ccccc2)nc1C=Nc1cccc2ccccc12`?
Hck Nef HTS: 0; Runt-CBFb FRET: 1; Runt-SMMHC FRET: 9; RanGTP-Impb inh: 27*

What do the screens show for `CC1CCN(CC(=O)Nc2ccc(Cl)cc2[N+](=O)[O-])CC1`?
Hck Nef HTS: 24; Runt-CBFb FRET: -2; Runt-SMMHC FRET: -1; RanGTP-Impb inh: -3

Results for O=C(NCc1cccnc1)C(=O)N/N=C/c1ccccc1[N+](=O)[O-] ?
Hck Nef HTS: 23; Runt-CBFb FRET: 1; Runt-SMMHC FRET: 4; RanGTP-Impb inh: 1

What do the screens show for `O=C(Cc1ccc(F)cc1)Nc1nnc(SCC(=O)NC2CCCC2)s1`?
Hck Nef HTS: 15; Runt-CBFb FRET: 0; Runt-SMMHC FRET: -1; RanGTP-Impb inh: 27*

What do the screens show for `COc1cccc(C2C=C(c3ccc(Br)s3)Nc3ncnn32)c1OC` (centres undefined)?
Hck Nef HTS: -6; Runt-CBFb FRET: 19; Runt-SMMHC FRET: 63*; RanGTP-Impb inh: -15

How did Cc1ccc(-n2c(N)c(S(=O)(=O)c3ccccc3)c3nc4ccccc4nc32)cc1 do in these assays?
Hck Nef HTS: -6; Runt-SMMHC FRET: 3; RanGTP-Impb inh: 0

Results for Cn1cc(Cl)c(/C=C(\C#N)S(=O)(=O)c2ccccc2)n1 ?
Hck Nef HTS: 12; Runt-CBFb FRET: -1; Runt-SMMHC FRET: 2; RanGTP-Impb inh: 3

How did CC(=O)c1cc2c(cc1N/C(=N/S(=O)(=O)c1ccc(C)cc1)c1ccccc1)OCO2 do in these assays?
Hck Nef HTS: -2; Runt-CBFb FRET: 0; Runt-SMMHC FRET: -1; RanGTP-Impb inh: 23*

What do the screens show for `O=C(CN1C2CCCC1CC(NC(=O)c1ccccc1)C2)Nc1ccccc1C(F)(F)F` (centres undefined)?
RanGTP-Impb inh: 1

How did Cc1cc(C)n(CCC(=O)N/N=C/c2c(O)ccc3ccccc23)n1 do in these assays?
Hck Nef HTS: 10; Runt-CBFb FRET: 29; Runt-SMMHC FRET: 45; RanGTP-Impb inh: 36*

How did Cc1ccc2cc(C#N)c(N3CCN(C(=O)c4ccccc4)CC3)nc2c1 do in these assays?
RanGTP-Impb inh: 7

What do the screens show for `CCOCC(=O)Nc1cc(C(=O)Nc2cc(C)cc(C)c2)ccc1Cl`?
Hck Nef HTS: 17; Runt-CBFb FRET: -2; Runt-SMMHC FRET: 3; RanGTP-Impb inh: 2

Results for COc1cccc(CSc2nc(N)cc(N)n2)c1 ?
RanGTP-Impb inh: 8

Results for OC1CCCN(Cc2ccc3ccc4cccc5ccc2c3c45)C1 (centres undefined) ?
Hck Nef HTS: 3; Runt-SMMHC FRET: 9; RanGTP-Impb inh: 41*

Results for Cc1nn(-c2ccccc2)c(Cl)c1/C=N/NC(=O)c1ccccc1F ?
Hck Nef HTS: 23; Runt-CBFb FRET: -1; Runt-SMMHC FRET: 0; RanGTP-Impb inh: 4

How did CCC(C)CCN1C(Nc2ccccc2)=NC[C@@H]1Cc1ccccc1 (some centres undefined) do in these assays?
RanGTP-Impb inh: -3

Results for CCCCSc1nc2sc3c(c2c(=O)n1-c1ccccc1)CCN(C)C3 ?
RanGTP-Impb inh: -10

What do the screens show for `CC(C)CC(=O)OC1C(N2CCOCC2)c2c(ccc(/C=C/C(=O)N3CCOCC3)c2O)OC1(C)C` (centres undefined)?
Hck Nef HTS: -2; Runt-CBFb FRET: -3; Runt-SMMHC FRET: -10; RanGTP-Impb inh: -3

How did CCn1cnc2cc(NCc3ccc(C)cc3)ccc21 do in these assays?
Hck Nef HTS: 2; Runt-CBFb FRET: 12; Runt-SMMHC FRET: 18; RanGTP-Impb inh: 4

Results for CCOc1cc(C2C(C#N)=C(N)OC(C)=C2C(C)=O)cc(Br)c1O (centres undefined) ?
Hck Nef HTS: -1; Runt-CBFb FRET: 1; Runt-SMMHC FRET: 1; RanGTP-Impb inh: 19*

What do the screens show for `Cc1ccccc1N1CCN(C(=S)c2ccc([N+](=O)[O-])cc2)CC1`?
Hck Nef HTS: 9; Runt-CBFb FRET: 35; Runt-SMMHC FRET: 27; RanGTP-Impb inh: 26*

How did N#CC1(C#N)C(c2ccccc2)OC23CCCCCC2C1(C#N)C(=N)O3 (centres undefined) do in these assays?
Hck Nef HTS: -2; Runt-CBFb FRET: 40; Runt-SMMHC FRET: 80*; RanGTP-Impb inh: inconclusive

Results for Oc1cc2c(cc1O)C1c3ccc(O)c(O)c3OCC1(O)C2 (centres undefined) ?
Hck Nef HTS: -164; Runt-CBFb FRET: 63*; Runt-SMMHC FRET: 59*

What do the screens show for `CCOC(=O)c1c(NC(=O)C(NCCN(C)C)c2ccccc2)sc2c1CCCC2` (centres undefined)?
RanGTP-Impb inh: -2

Results for COc1ccc(N=c2oc3cc(O)ccc3cc2C(=O)NCC2CCCO2)cc1 (centres undefined) ?
Hck Nef HTS: 45; Runt-CBFb FRET: 82*; Runt-SMMHC FRET: 64*; RanGTP-Impb inh: 173*

Screens (PubChem)
